Assay outcomes: PubChem, The Scripps Research Institute Molecular Screening Center
AHR act = human AHR activation; P35869; AHR-responsive luciferase reporter cells, luminescence; activation, % at 5 µM; 320,000 compounds, 2.5% hits; AID 2796; in the data active = activation above about 47%
Target sequence (P35869 whole entry, looked up): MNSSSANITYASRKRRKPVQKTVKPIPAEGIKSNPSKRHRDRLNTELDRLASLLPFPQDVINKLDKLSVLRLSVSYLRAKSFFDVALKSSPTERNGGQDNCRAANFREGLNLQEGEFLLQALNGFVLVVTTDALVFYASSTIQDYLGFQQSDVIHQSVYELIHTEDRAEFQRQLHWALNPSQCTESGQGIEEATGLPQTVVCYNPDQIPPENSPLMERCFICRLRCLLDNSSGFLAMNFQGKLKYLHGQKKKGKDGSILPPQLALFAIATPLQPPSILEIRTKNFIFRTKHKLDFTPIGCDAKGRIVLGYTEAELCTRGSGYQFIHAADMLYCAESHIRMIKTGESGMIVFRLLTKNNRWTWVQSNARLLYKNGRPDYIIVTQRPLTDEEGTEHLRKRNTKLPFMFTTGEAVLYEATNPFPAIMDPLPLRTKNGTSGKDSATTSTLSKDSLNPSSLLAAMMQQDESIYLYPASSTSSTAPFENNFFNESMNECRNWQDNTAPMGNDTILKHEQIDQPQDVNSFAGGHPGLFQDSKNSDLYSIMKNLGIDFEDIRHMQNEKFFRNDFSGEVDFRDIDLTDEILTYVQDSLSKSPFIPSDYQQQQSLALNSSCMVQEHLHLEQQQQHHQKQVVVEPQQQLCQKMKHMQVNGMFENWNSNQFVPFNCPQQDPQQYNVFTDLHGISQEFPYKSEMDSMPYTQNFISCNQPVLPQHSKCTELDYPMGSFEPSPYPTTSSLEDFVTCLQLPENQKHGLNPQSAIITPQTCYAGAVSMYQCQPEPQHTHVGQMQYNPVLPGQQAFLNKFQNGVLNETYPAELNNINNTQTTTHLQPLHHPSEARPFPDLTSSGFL
MC4R antag cAMP = antagonists of human melanocortin 4 receptor (MC4R) | P32245 | MC4R-expressing cells, MTII-stimulated cAMP, LANCE TR-FRET | inhibition, % at 6.5 µM | 360,000 compounds, 0.48% hits | AID 540295;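 active = inhibition above its plate's cutoff, the mean of tested wells on that plate plus 3 SD, cut at about 29% in these data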
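Material – human MC4R-expressing U2OS cells · Repeats – no replicates · Detection – TR-FRET with Eu-cAMP and labeled anti-cAMP, 671 nm · Times – compound 30 min, challenge 1 h, detection 1 h · Compound – single nominal compound dose of 6.5 µM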
MC4R barr agon = activates human MC4R beta-arrestin recruitment. 360,000 compounds, 0.98% hits. P32245. U2OS MC4R beta-arrestin complementation, luminescence; percent of melanotan II response, DMSO zero. activation, % at 8.9 µM;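 active = activation above a per-plate cutoff, the mean activation of sample wells on that plate plus 3 SD, cut at about 8% in these data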
HTR2A ag = agonists of mouse serotonin 5-HT2A receptor (HTR2A). CHO-K1 mHTR2A beta-arrestin complementation, luminescence; percent of 30 µM serotonin response. activation, % at 7.6 µM. 360,000 compounds, 0.66% hits;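 active = activation above a run cutoff, the mean activation of all tested compounds plus 3 SD, cut at about 14% in these data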
GAA850 FXN act = frataxin GAA850 promoter activation | 360,000 compounds, 0.56% hits | HEK293 lucGAA850 FXN promoter luciferase reporter, 24 h; percent of 10 µM SAHA response | AID 540364 | activation, % at 6 µM;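 active = activation above the average of all compounds screened plus 3 SD, cutoff fixed separately per campaign, cut at about 7.5% in these data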
OPRM1 ag = activates human mu opioid receptor in HTR2A counterscreen; AID 624380; activation, % at 9.3 µM; shares compounds with HTR2A ag; 2,300 compounds, 5.3% hits; U2OS OPRM1 beta-arrestin PathHunter, luminescence; DMSO 0%, DAMGO 9.3 µM 100%;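 active = mean activation above the mean of DMSO-only wells plus 3 SD, cut at about 0.5% in these data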
HTR2A ag conf = confirmation of mouse HTR2A serotonin receptor agonists | shares compounds with HTR2A ag | 2,300 compounds, 19% hits | AID 624381 | CHO-K1 PathHunter beta-arrestin recruitment, luminescence; DMSO 0%, 30 µM serotonin 100% | activation, % at 7.6 µM;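 active = mean activation across triplicates above the hit threshold derived in the original primary screen, cut at about 15% in these data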
Large screens that a line does not name were inactive (follow-up assays come after a bar, where shown). In the library only some 4.7% were active in any assay of this set; here they are far more common.

CCOC(=O)N1CCN(C(=O)C[C@@H]2C[C@@]3(C(=O)OCC)CCCC=C3N(Cc3ccccc3)C2=O)CC1	none (no result: AHR act, MC4R antag cAMP, MC4R barr agon, GAA850 FXN act)
O=C(Nc1ccc2c(c1)CCO2)Nc1nnc([C@H]2C[C@H](O)[C@@H](CO)O2)s1	none (no result: AHR act)
CC(C)(C)N1C(=O)c2ccccc2NC(=O)C1C(=O)NCCOc1ccccc1 (stereo not drawn)	none (no result: AHR act, MC4R antag cAMP, MC4R barr agon, GAA850 FXN act)
O=[N+]([O-])c1ccc(OCc2cnc(Cl)s2)cc1	none (no result: AHR act)
CCc1ccc(NC(=O)CSc2nc3ccccc3c(=O)n2CCCN2CCC(C)CC2)cc1	HTR2A ag 48 | OPRM1 ag inactive | HTR2A ag conf 20
c1nc(N2CCN(Cc3ccc4c(c3)OCO4)CC2)c2[nH]cnc2n1	HTR2A ag 20.4 | OPRM1 ag inactive | HTR2A ag conf 74.8
Nc1c(Cl)ncnc1N1CCCC1	HTR2A ag 15 | OPRM1 ag inactive | HTR2A ag conf inactive
COc1ccccc1CNC(=O)c1n[nH]c2ccccc12	HTR2A ag 19.0 | OPRM1 ag inactive | HTR2A ag conf inactive
Cc1ccccc1-n1ncc(C(C)NS(=O)(=O)c2sccc2C)c1C (stereo not drawn)	HTR2A ag 15 | OPRM1 ag inactive | HTR2A ag conf inactive
CCc1ccc(S(=O)(=O)Nc2ccncc2)cc1	HTR2A ag 15.4 | OPRM1 ag inactive | HTR2A ag conf inactive
Cc1cccc(-c2cc(C(=O)Nc3cccnc3)c3ccccc3n2)c1	none
COc1ccccc1CN(C)C(=O)CN1CCN(C(=O)c2cccs2)CC1	HTR2A ag 17 | OPRM1 ag inactive | HTR2A ag conf 27
COc1cc(/C=N/NC(=O)c2nnn(-c3nonc3N)c2C)ccc1OCc1ccc(Cl)cc1	none (no result: AHR act)
CCN(CC(=O)Nc1ccccc1C(F)(F)F)C(=O)CN1C(=O)NC2(CCCCC2)C1=O	HTR2A ag 17.0 | OPRM1 ag inactive | HTR2A ag conf inactive
Cc1ccccc1NS(=O)(=O)c1ccc(C(=O)N2CCN(S(=O)(=O)c3ccccc3)CC2)cc1	HTR2A ag 15 | OPRM1 ag inactive | HTR2A ag conf inactive
O=C(CN1C(=O)NC2(CCCC2)C1=O)NCc1ccc(Cl)cc1	HTR2A ag 19.3 | OPRM1 ag inactive | HTR2A ag conf inactive
S=c1[nH]nc2ccccn12	HTR2A ag 20.9 (no result: AHR act) | OPRM1 ag inactive | HTR2A ag conf inactive
CCOc1ccc(CNC(=O)CS(=O)(=O)Cc2nc(-c3ccc(OC)cc3)oc2C)cc1	HTR2A ag 20 | OPRM1 ag inactive | HTR2A ag conf inactive
CCN(Cc1ccccc1)S(=O)(=O)c1ccc(C(=O)N(CCCN(C)C)c2nc3c(C)c(C)ccc3s2)cc1	none
C[C@H](CO)N1C[C@H](C)[C@H](CN(C)Cc2cccc(O)c2)OCc2ccccc2-c2c(n(C)c3ccccc23)C1=O	HTR2A ag 23 (no result: AHR act) | OPRM1 ag inactive | HTR2A ag conf 32
Cc1ccc(C)c(S(=O)(=O)N2CCCCC2CCNC(=O)C(=O)NCc2ccco2)c1 (stereo not drawn)	none
COc1ccc(-c2nnc3sc(-c4cccs4)nn23)cc1OC	none
COc1ccccc1Nc1nc(N)nc(CSc2nncn2C)n1	HTR2A ag 14.8 | OPRM1 ag inactive | HTR2A ag conf inactive
O=C(CS(=O)(=O)c1ccccc1)N1CCCCCC1	HTR2A ag 21 | OPRM1 ag inactive | HTR2A ag conf inactive
CCOc1ccc(CCNC(=O)/C=C/c2ccco2)cc1OCC	HTR2A ag 18.7 (no result: AHR act) | OPRM1 ag inactive | HTR2A ag conf inactive
O=C(O)C1C2CC(C(Br)C2Br)C1C(=O)O (stereo not drawn)	none (no result: AHR act)
COc1ccc(NC(=O)c2nc(S(=O)(=O)Cc3cccc(C)c3)ncc2Cl)c(OC)c1	none
C[C@H](CCC(=O)NCC(=O)O)[C@H]1CC[C@H]2C3[C@H](O)C[C@@H]4C[C@H](O)CC[C@]4(C)[C@H]3C[C@H](O)[C@]12C (stereo partly drawn)	none
CCC(=O)Nc1cccc2cccnc12	none
